In ChEMBL document CHEMBL3108704, “Novel endoperoxide-based transmission-blocking antimalarials with liver- and blood-schizontocidal activities” (ACS Med Chem Lett, 2014):
Calls of active or inactive are those of the source. No cut-off for these calls is given here.

Legend:
Plasmodium falciparum = test: Antimalarial activity against chloroquine-resistant erythrocyte stage of Plasmodium falciparum W2 after 48 hrs; type: functional, organism-based; conditions: W2, 48 h
Plasmodium berghei [1] = test: Antimalarial activity against liver stage of Plasmodium berghei infected in human Huh7 cells after 48 hrs by luciferase assay; type: functional, organism-based; conditions: Huh-7, 48 h
Plasma = test: Metabolic stability of the compound in 80% human plasma assessed as formation of primaquine and carboxyprimaquine metabolite after 3 days; type: ADME, cell-free; conditions: 72 h
[2] = Intrinsic clearance in rat liver microsomes at 0.1 uM; type: ADME; conditions: read-out: CLH
Procedure, shortened: (§1)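 Compound was incubated with rat liver microsomes at 37 °C. Half-life and in vitro intrinsic clearance (μL/min/mg protein) were determined, and in vivo hepatic extraction ratio was predicted from them.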

Plasmodium berghei [3] = test: Antisporogonic activity against GFP expressing Plasmodium berghei ANKA infected in BALB/c mouse assessed as inhibition of appearance of oocysts in Anopheles gambiae level at 10 umol/kg, ip by microscopic analysis (reference value: 83.6%); type: functional
[4] = Half life in rat liver microsomes at 0.1 uM; type: ADME; procedure, shortened: as §1
Plasmodium berghei [5] = test: Antisporogonic activity against GFP expressing Plasmodium berghei ANKA infected in BALB/c mouse assessed as inhibition of appearance of oocysts in Anopheles gambiae level at 25 umol/kg, ip by microscopic analysis (reference value: 83.6%); type: functional
Huh-7 = test: Cytotoxicity against human HuH7 cells assessed as cell viability by Alamar Blue assay; type: cell-based
Plasmodium berghei [6] = test: Antimalarial activity against GFP expressing Plasmodium berghei ANKA infected in C57Bl/6J mouse assessed as host survival at 30 mg/kg, ip qd for 5 days measured on day 5; type: functional, organism-based; parameters: dose 30 mg/kg
Procedure, shortened: (§2)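 Male C57Bl/6J mice were infected with GFP-expressing P. berghei ANKA on day 0. From day 4, compound was given i.p. at 30 mg/kg b.w. once daily for 5 consecutive days. Parasitemia was monitored daily by microscopy and flow cytometry. Survival was followed to the end of the experiment, and adverse reactions were recorded.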

Mus musculus = test: Toxicity in Plasmodium berghei ANKA infected C57Bl/6J mouse assessed as adverse reactions at 30 mg/kg, ip qd for 5 days measured on day 5; type: organism-based; parameters: dose 30 mg/kg, route intraperitoneal; conditions: in vivo, 120 h; procedure, shortened: as §2
Plasmodium berghei [7] = test: Antimalarial activity against GFP expressing Plasmodium berghei ANKA infected in C57Bl/6J mouse assessed as reduction of parasitemia at 30 mg/kg, ip qd for 5 days measured on day 5; type: functional, organism-based; parameters: dose 30 mg/kg; procedure, shortened: as §2

SMILES | IC50 (Plasmodium falciparum) | IC50 (Plasmodium berghei [1]) | Stability (Plasma) | microsomal CLint at 0.1 µM [2] | inhibition in vivo at 10 µmol/kg (Plasmodium berghei [3]) | half-life at 0.1 µM [4] | inhibition in vivo at 25 µmol/kg (Plasmodium berghei [5]) | IC50 (Huh-7) | Activity (Plasmodium berghei [6]) | Activity (Mus musculus) | Activity (Plasmodium berghei [7])
COc1cc(NC(C)CCCNCc2ccc(CO[C@H]3O[C@@H]4O[C@]5(C)CC[C@H]6[C@H](C)CC[C@@H]([C@H]3C)[C@@]46OO5)cc2)c2ncccc2c1 (stereo not given in full) | 12.5 nM | 155 nM | – | – | – | – | – | – | – | – | –
COc1cc(NC(C)CCCNCC2CCC3(CC2)OOC2(OO3)C3CC4CC(C3)CC2C4)c2ncccc2c1 (stereo not given) | 45.2 nM | > 1000 nM | Stable | 51.2 µL/min/mg | 42.9% | 27 min | 5.9% | 5020 nM | – | – | –
CCOC(=O)C1CCC2(CC1)OOC1(OO2)C2CC3CC(C2)CC1C3 (stereo not given) | 128 nM | > 10000 nM | – | – | – | – | – | – | – | – | –
COc1cc(NC(C)CCCNCC[C@H]2O[C@@H]3O[C@]4(C)CC[C@H]5[C@H](C)CC[C@@H]([C@H]2C)[C@@]35OO4)c2ncccc2c1 (stereo not given in full) | 9.3 nM | > 1000 nM | – | – | – | – | – | 32800 nM | – | – | –
COc1cc(NC(C)CCCNC(=O)C[C@H]2O[C@@H]3O[C@]4(C)CC[C@H]5[C@H](C)CC[C@@H]([C@H]2C)[C@@]35OO4)c2ncccc2c1 (stereo not given in full) | 9.1 nM | 523 nM | – | – | – | – | – | – | – | – | –
COc1cc(NC(C)CCCNC(=O)c2ccc(CO[C@H]3O[C@@H]4O[C@]5(C)CC[C@H]6[C@H](C)CC[C@@H]([C@H]3C)[C@@]46OO5)cc2)c2ncccc2c1 (stereo not given in full) | 5.1 nM | 67 nM | – | – | – | – | – | 73000 nM | – | – | –
C[C@@H]1CC[C@H]2[C@@H](C)C(=O)O[C@@H]3O[C@@]4(C)CC[C@@H]1[C@]32OO4 [ARTEMISININ] | 8.2 nM | > 10000 nM | – | – | – | – | – | – | – | – | –
COc1cc(NC(C)CCCNC2CCC3(CC2)OOC2(OO3)C3CC4CC(C3)CC2C4)c2ncccc2c1 (stereo not given) | 21.6 nM | 330 nM | – | – | 36.4% | – | 13.3% | 8200 nM | – | – | –
COc1cc(NC(C)CCCNC(=O)CC2CCC3(CC2)OOC2(OO3)C3CC4CC(C3)CC2C4)c2ncccc2c1 (stereo not given) | 36.5 nM | 604 nM | – | – | 66.7% | – | 11.4% | 2570 nM | – | – | –
COc1cc(NC(C)CCCN)c2ncccc2c1 (stereo not given) [PRIMAQUINE] | – | – | – | – | 35.5% | – | 2.2% | – | – | – | –
COc1cc(NC(C)CCCNC(=O)C2CCC3(CC2)OOC2(OO3)C3CC4CC(C3)CC2C4)c2ncccc2c1 (stereo not given) | 21.1 nM | 538 nM | Stable | 133 µL/min/mg | 68.6% | 10 min | 0% | > 100000 nM | Active | Non-toxic | Active
